The source made the active and inactive calls. The rule behind the calls is not given here.
Columns and labels:
MDA-MB-231 = experiment: Antiproliferative activity against human MDA-MB-231 cells by XTT assay; format: functional, cell-based
Procedure, shortened: (§1)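 Cells (5 × 10³/well) exposed to compound for 72 h in medium with 10% FBS, medium changed and cells incubated another day. Percent of control growth from mean absorbance (n = 3).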

A549 = experiment: Antiproliferative activity against human A549 cells by XTT assay; format: functional, cell-based; procedure, shortened: as §1
MCF7 = experiment: Antiproliferative activity against human MCF7 cells by XTT assay; format: functional, cell-based; procedure, shortened: as §1
[1] = Antiproliferative activity against human H1299 cells by XTT assay; format: functional, cell-based; conditions: NCI-H1299; procedure, shortened: as §1
MRC5 = experiment: Antiproliferative activity against human MRC5 cells by XTT assay; format: cell-based; procedure, shortened: as §1
[2] = molecular target: Matrix metalloproteinase-9 (Homo sapiens) (UniProt P14780); experiment: Inhibition of MMP9 activity in human H1299 cells at 1 uM after 24 hrs by gelatin zymography; values are per cent of control
Matrix metalloproteinase-9 (Homo sapiens), sequence (P14780 whole entry): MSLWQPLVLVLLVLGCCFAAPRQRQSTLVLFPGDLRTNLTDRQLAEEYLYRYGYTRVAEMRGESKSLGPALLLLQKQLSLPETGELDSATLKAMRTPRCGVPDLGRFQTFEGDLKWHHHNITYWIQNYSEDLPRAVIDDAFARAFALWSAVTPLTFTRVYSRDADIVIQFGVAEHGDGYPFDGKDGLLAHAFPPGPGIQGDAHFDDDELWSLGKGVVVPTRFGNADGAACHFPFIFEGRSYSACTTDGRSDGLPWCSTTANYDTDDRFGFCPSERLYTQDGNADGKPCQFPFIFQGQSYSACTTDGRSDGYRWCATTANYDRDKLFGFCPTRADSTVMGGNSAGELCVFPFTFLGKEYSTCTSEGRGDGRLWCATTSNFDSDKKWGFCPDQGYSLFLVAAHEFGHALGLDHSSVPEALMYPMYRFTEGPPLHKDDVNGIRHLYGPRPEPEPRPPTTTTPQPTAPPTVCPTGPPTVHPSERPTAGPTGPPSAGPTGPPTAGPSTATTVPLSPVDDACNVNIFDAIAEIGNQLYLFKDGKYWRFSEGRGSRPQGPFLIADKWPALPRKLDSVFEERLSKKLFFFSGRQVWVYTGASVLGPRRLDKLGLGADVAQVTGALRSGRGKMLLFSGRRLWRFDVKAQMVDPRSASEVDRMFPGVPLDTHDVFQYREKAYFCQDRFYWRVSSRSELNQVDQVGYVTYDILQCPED

[3] = molecular target: 72 kDa type IV collagenase (Homo sapiens) (UniProt P08253); experiment: Inhibition of MMP2 activity in human H1299 cells after 24 hrs by gelatin zymography; format: cell-based
72 kDa type IV collagenase (Homo sapiens), sequence (P08253 110-660 limits assumed): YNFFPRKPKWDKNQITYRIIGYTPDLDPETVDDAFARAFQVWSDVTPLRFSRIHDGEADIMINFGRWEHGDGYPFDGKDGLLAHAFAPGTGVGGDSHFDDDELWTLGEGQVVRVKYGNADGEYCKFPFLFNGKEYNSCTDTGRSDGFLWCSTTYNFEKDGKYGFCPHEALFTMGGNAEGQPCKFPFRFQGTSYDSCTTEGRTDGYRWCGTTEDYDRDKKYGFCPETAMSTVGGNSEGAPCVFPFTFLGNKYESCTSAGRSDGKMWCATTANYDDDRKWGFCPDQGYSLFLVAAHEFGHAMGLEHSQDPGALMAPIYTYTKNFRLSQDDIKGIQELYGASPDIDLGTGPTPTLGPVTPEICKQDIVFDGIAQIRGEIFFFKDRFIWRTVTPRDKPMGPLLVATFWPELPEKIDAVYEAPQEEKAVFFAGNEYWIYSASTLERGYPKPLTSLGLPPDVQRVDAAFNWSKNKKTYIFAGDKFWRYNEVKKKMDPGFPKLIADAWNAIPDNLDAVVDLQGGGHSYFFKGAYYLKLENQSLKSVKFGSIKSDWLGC
Procedure, shortened: (§2)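 3 × 10⁵ H1299 cells cultured 24 h with compound. Conditioned medium run on 10% SDS-PAGE with 1% gelatin, gel incubated overnight at 37 °C in 40 mM Tris-HCl pH 8.0, 10 mM CaCl₂, 0.02% NaN₃, then Coomassie-stained and destained. Bands quantified versus vehicle; n = 3.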

[4] = molecular target: Matrix metalloproteinase-9 (Homo sapiens) (UniProt P14780); experiment: Inhibition of MMP9 activity in human H1299 cells at 2 uM after 24 hrs by gelatin zymography; values are per cent of control
[5] = molecular target: 72 kDa type IV collagenase (Homo sapiens) (UniProt P08253); experiment: Residual MMP2 activity in human H1299 cells at 2 uM after 24 hrs by gelatin zymography
[6] = molecular target: 72 kDa type IV collagenase (Homo sapiens) (UniProt P08253); experiment: Residual MMP2 activity in human H1299 cells at 5 uM after 24 hrs by gelatin zymography
[7] = molecular target: Matrix metalloproteinase-9 (Homo sapiens) (UniProt P14780); experiment: Inhibition of MMP9 activity in human H1299 cells after 24 hrs by gelatin zymography; format: cell-based; procedure, shortened: as §2
[8] = molecular target: MAP kinase p38 (Homo sapiens) (UniProt O15264+Q15759+Q16539+P53778); experiment: Increase in p38 phosphorylation in human H1299 cells at 1 to 5 uM after 24 hrs by Western blotting method; format: cell-based
Procedure, shortened: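 H1299 cells given vehicle or 0.2, 0.5, 1, 2 and 5 µM compound. Lysate proteins probed with primary and secondary antibodies after 5% milk blocking, ECL chemiluminescence detection. β-actin as internal control; each blot representative of three independent experiments.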

[9] = molecular target: 72 kDa type IV collagenase (Homo sapiens) (UniProt P08253); experiment: Residual MMP2 activity in human H1299 cells at 1 uM after 24 hrs by gelatin zymography

Row | SMILES | IC50 (MDA-MB-231) [nM] | IC50 (A549) [nM] | IC50 (MCF7) [nM] | IC50 [1] [nM] | IC50 (MRC5) [nM] | residual activity [2] [%] | inhibition [3] | residual activity [4] [%] | residual activity [5] [%] | residual activity [6] [%] | inhibition [7] | Activity [8] | residual activity [9] [%]
1 | COc1cccc2c1C(=O)c1c(O)c3c(c(O)c1C2=O)C[C@@](O)(C(C)=O)C[C@@H]3O[C@H]1C[C@H](N)[C@H](O)[C@H](C)O1 [DAUNORUBICIN] | 91 | 80 | 650 | 96 | 78 | – | – | – | – | – | – | – | –
2 | COc1ccc(-c2cc3cc(OC)ccc3nc2/C=C/c2ccc([N+](=O)[O-])o2)cc1 | – | – | – | – | – | 63.9 | Dose-dependent effect | 31.5 | 63.7 | 56.3 | Dose-dependent effect | Active | 75.5
3 | COc1ccc2c(c1)C(=O)c1c-2c(/C=C/c2ccc([N+](=O)[O-])o2)nc2ccc(F)cc12 | 93 | 740 | 580 | 460 | 800 | – | – | – | – | – | – | – | –
4 | COc1ccc2c(c1)C(=O)c1c-2c(/C=C/c2ccc([N+](=O)[O-])o2)nc2ccccc12 | 95 | 70 | 620 | 80 | 93 | – | – | – | – | – | – | – | –
5 | COc1ccc2c(c1)C(=O)c1c-2c(C)nc2ccc(OC)cc12 | 62300 | 75900 | 42000 | 33700 | 78400 | – | – | – | – | – | – | – | –
6 | COc1ccc2c(c1)C(=O)c1c-2c(/C=C/c2ccc([N+](=O)[O-])o2)nc2ccc(OC)cc12 | 930 | 1320 | 870 | 890 | 6070 | – | – | – | – | – | – | – | –
7 | COc1ccc2c(c1)C(=O)c1c-2c(C)nc2ccc(F)cc12 | 52100 | 71100 | 39600 | 31600 | 43200 | – | – | – | – | – | – | – | –
8 | COc1ccc2c(c1)C(=O)c1c-2c(C)nc2ccccc12 | 42000 | 61600 | 32600 | 21400 | 65400 | – | – | – | – | – | – | – | –

Source: ChEMBL document CHEMBL3351563, “Discovery of 2-[2-(5-nitrofuran-2-yl)vinyl]quinoline derivatives as a novel type of antimetastatic agents” (Bioorg Med Chem, 2015)
